Reference: ChEMBL document CHEMBL3877308, “Design, synthesis and in vitro biological evaluation of oligopeptides targeting E. coli type I signal peptidase (LepB)” (Bioorg Med Chem, 2017)
Converted amounts (≈) assume the structure as drawn.

How the values were obtained:
[1] = target: Signal peptidase I (Escherichia coli K-12) (UniProt P00803); assay: (§1) Inhibition of full length Escherichia coli His6-tagged LepB expressed in Escherichia coli C43(DE3) assessed as residual activity at 250 uM using dabcyl-VEVGGTATAGAFSRPGLE-(EDANS) as substrate preincubated for 10 mins followed by substrate addition measured for 2 hrs by FRET assay relative to control
Sequence of Signal peptidase I (Escherichia coli K-12) (P00803 whole entry): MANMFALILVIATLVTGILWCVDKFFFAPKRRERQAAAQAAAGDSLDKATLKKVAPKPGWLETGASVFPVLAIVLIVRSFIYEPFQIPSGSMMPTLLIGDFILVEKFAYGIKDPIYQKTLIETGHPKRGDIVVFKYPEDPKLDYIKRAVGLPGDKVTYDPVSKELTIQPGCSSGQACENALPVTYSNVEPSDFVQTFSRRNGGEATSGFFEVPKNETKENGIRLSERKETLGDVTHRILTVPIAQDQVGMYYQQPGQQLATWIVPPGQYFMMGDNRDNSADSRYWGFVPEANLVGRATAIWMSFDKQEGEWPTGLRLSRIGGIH
Summary of the method: (§2)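 Enzyme came from the membrane fraction, extracted with 1% reduced Triton X-100 and purified by metal-chelation chromatography in 0.5% detergent. FRET pair was dabcyl acceptor and EDANS donor. EcLepB (final about 50 nM) was pre-incubated with compound 10 min at 22 °C. Reaction was then run with 8 µM substrate, following the linear fluorescence increase at 22 °C for 2 h.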

[2] = target: Signal peptidase I (Escherichia coli K-12) (UniProt P00803); assay: as §1, with “0.241406” for “250”; summary of the method: as §2
[3] = target: Signal peptidase I (Escherichia coli K-12) (UniProt P00803); assay: as §1, with “3.90625” for “250”; summary of the method: as §2
[4] = target: Signal peptidase I (Escherichia coli K-12) (UniProt P00803); assay: as §1, with “0.1220703” for “250”; summary of the method: as §2
Pseudomonas aeruginosa [5] = assay: Antibacterial activity against wild type Pseudomonas aeruginosa PAO750 harboring efflux defective mutant after 16 to 20 hrs by broth microdilution assay; format: functional
Summary of the method: (§3)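 Broth microdilution MIC in cation-adjusted Mueller-Hinton II medium, following EUCAST and CLSI guidelines; tested on a panel of Gram-negative strains plus S. aureus ATCC 29213 (wild-type).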

Escherichia coli [6] = assay: Antibacterial activity against Escherichia coli CH3130 harboring tolC deletion mutant after 16 to 20 hrs by broth microdilution assay; format: functional; summary of the method: as §3
[7] = target: Signal peptidase I (Escherichia coli K-12) (UniProt P00803); assay: as §1, with “0.4882812” for “250”; summary of the method: as §2
[8] = target: Signal peptidase I (Escherichia coli K-12) (UniProt P00803); assay: as §1, with “15.625” for “250”; summary of the method: as §2
Staphylococcus aureus = assay: Antibacterial activity against wild type Staphylococcus aureus ATCC 29213 after 16 to 20 hrs by broth microdilution assay; format: functional
Summary of the method: (§4)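 MIC by broth microdilution in cation-adjusted Mueller-Hinton II medium, following EUCAST and CLSI guidelines; panel of Gram-negative strains plus S. aureus ATCC 29213.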

[9] = target: Signal peptidase I (Escherichia coli K-12) (UniProt P00803); assay: Inhibition of full length Escherichia coli His6-tagged LepB expressed in Escherichia coli C43(DE3) at 100 uM using dabcyl-VEVGGTATAGAFSRPGLE-(EDANS) as substrate preincubated for 10 mins followed by substrate addition measured for 2 hrs by FRET assay relative to control; summary of the method: as §2
[10] = target: Signal peptidase I (Escherichia coli K-12) (UniProt P00803); assay: Inhibition of full length Escherichia coli His6-tagged LepB expressed in Escherichia coli C43(DE3) assessed as residual activity at 500 uM using dabcyl-VEVGGTATAGAFSRPGLE-(EDANS) as substrate preincubated for 10 mins followed by substrate addition measured for 2 hrs by FRET assay relative to control; summary of the method: as §2
[11] = target: Signal peptidase I (Escherichia coli K-12) (UniProt P00803); assay: as §1, with “0.9765625” for “250”; summary of the method: as §2
Acinetobacter baumannii = assay: Antibacterial activity against wild type Acinetobacter baumannii ATCC 19606 after 16 to 20 hrs by broth microdilution assay; format: functional; summary of the method: as §4
Signal peptidase I [12] = target: T1, Signal peptidase I (Escherichia coli K-12, UniProt P00803); assay: Inhibition of full length Escherichia coli His6-tagged LepB expressed in Escherichia coli C43(DE3) using dabcyl-VEVGGTATAGAFSRPGLE-(EDANS) as substrate preincubated for 10 mins followed by substrate addition measured for 2 hrs by FRET assay
T1 sequence (P00803 whole entry): as above
Summary of the method: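 Enzyme extracted from the membrane fraction with 1% reduced Triton X-100 and purified by metal-chelation chromatography in 0.5% detergent. Enzyme (final ~50 nM) was pre-incubated with compound for 10 min at 22 °C. The linear rise in EDANS donor fluorescence (dabcyl acceptor) was then followed at 22 °C for 2 h. IC50 came from non-linear regression of sigmoidal rate-versus-concentration curves.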

Escherichia coli [13] = assay: Antibacterial activity against wild type Escherichia coli ATCC 25922 after 16 to 20 hrs by broth microdilution assay; format: functional; summary of the method: as §4
Signal peptidase I [14] = target: T1, Signal peptidase I; assay: Inhibition of full length Escherichia coli His6-tagged LepB expressed in Escherichia coli C43(DE3) using dabcyl-VEVGGTATAGAFSRPGLE-(EDANS) as substrate preincubated for 10 mins followed by substrate addition measured after […] by FRET assay
Pseudomonas aeruginosa [15] = assay: Antibacterial activity against wild type Pseudomonas aeruginosa PAO1 after 16 to 20 hrs by broth microdilution assay; format: functional; summary of the method: as §4
[16] = target: Signal peptidase I (Escherichia coli K-12) (UniProt P00803); assay: as §1, with “62.5” for “250”; summary of the method: as §2
[17] = target: Signal peptidase I (Escherichia coli K-12) (UniProt P00803); assay: as §1, with “1000” for “250”; summary of the method: as §2
Escherichia coli [18] = assay: Antibacterial activity against Escherichia coli D22 harboring lpxC mutant after 16 to 20 hrs by broth microdilution assay; format: functional; summary of the method: as §3
[19] = target: Signal peptidase I (Escherichia coli K-12) (UniProt P00803); assay: as §1, with “7.8125” for “250”; summary of the method: as §2
Klebsiella pneumoniae = assay: Antibacterial activity against wild type Klebsiella pneumoniae […] after 16 to 20 hrs by broth microdilution assay; format: functional; summary of the method: as §4
[20] = target: Signal peptidase I (Escherichia coli K-12) (UniProt P00803); assay: as §1, with “31.25” for “250”; summary of the method: as §2
[21] = target: Signal peptidase I (Escherichia coli K-12) (UniProt P00803); assay: as §1, with “1.953125” for “250”; summary of the method: as §2
[22] = target: Signal peptidase I (Escherichia coli K-12) (UniProt P00803); assay: Inhibition of full length Escherichia coli His6-tagged LepB expressed in Escherichia coli C43(DE3) assessed as residual activity at 125 uM using dabcyl-VEVGGTATAGAFSRPGLE-(EDANS) as substrate preincubated for 10 mins followed by substrate addition measured for 2 hrs by FRET assay relative to control; summary of the method: as §2

SMILES: CCCCCCCCCC(=O)N1CCC[C@H]1C(=O)N[C@H](C(=O)N[C@@H](C)C(=O)N[C@@H](CC(N)=O)C(=O)N[C@@H](C)C=O)[C@H](C)O
- Activity [1]: -6.1%
- Activity [2]: 72.6%
- Activity [3]: 34.7%
- Activity [4]: 77.4%
- MIC (Pseudomonas aeruginosa [5]): 128 µg/mL (≈ 210 µM)
- MIC (Escherichia coli [6]): > 128 µg/mL
- Activity [7]: 64.5%
- Activity [8]: 13%
- MIC (Staphylococcus aureus): > 128 µg/mL
- inhibition [9]: 100%
- Activity [10]: -4.44%
- Activity [11]: 48.7%
- MIC (Acinetobacter baumannii): > 128 µg/mL
- IC50 (Signal peptidase I [12]): 1.2 µM
- MIC (Escherichia coli [13]): > 128 µg/mL
- IC50 (Signal peptidase I [14]): 6.5 µM
- MIC (Pseudomonas aeruginosa [15]): > 128 µg/mL
- Activity [16]: -0.871%
- Activity [17]: -5.5%
- MIC (Escherichia coli [18]): > 128 µg/mL
- Activity [19]: 20.9%
- MIC (Klebsiella pneumoniae): > 128 µg/mL
- Activity [20]: 6.54%
- Activity [21]: 43.6%
- Activity [22]: -3.34%
